# Results reported in ChEMBL document CHEMBL1250448, “Inhibitor hijacking of Akt activation” (Nat Chem Biol, 2009).
# Columns and labels:
# [1] = biological target: NT-3 growth factor receptor (Homo sapiens) (UniProt Q16288); experiment: Inhibition of NTRK3 at 1 uM in presence of 10 uM ATP by Select Screen kinase assay relative to untreated control
# How it was run: (§1)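 Commercial SelectScreen profiling panel of 220 purified kinases. Each kinase was tested at a single inhibitor concentration of 1 μM, and activity was expressed as percent inhibition.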
# [2] = biological target: Serine/threonine-protein kinase 25 (Homo sapiens) (UniProt O00506); experiment: Inhibition of STK25 at 1 uM in presence of 100 uM ATP by Select Screen kinase assay relative to untreated control; how it was run: as §1
# [3] = biological target: Dual specificity mitogen-activated protein kinase kinase 1 (Homo sapiens) (UniProt Q02750); experiment: Inhibition of MAP2K1 at 1 uM in presence of 100 uM ATP by Select Screen kinase assay relative to untreated control
# How it was run: (§2)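 Single-concentration profiling at 1 μM against a panel of 220 purified kinases, run as an outsourced SelectScreen kinase profiling service. Activity is expressed as percent inhibition.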
# [4] = biological target: RAC-alpha serine/threonine-protein kinase (Homo sapiens, UniProt P31749); experiment: Inhibition of AKT1 at 1 uM in presence of 10 uM ATP by Select Screen kinase assay relative to untreated control
# How it was run: (§3)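 Single-point screen at 1 μM against a panel of 220 purified kinases, run by Invitrogen staff as a SelectScreen profiling service. Read-out is percent inhibition of kinase activity.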
# [5] = biological target: Protein-tyrosine kinase 6 (Homo sapiens) (UniProt Q13882); experiment: Inhibition of PTK6 at 1 uM in presence of 10 uM ATP by Select Screen kinase assay relative to untreated control; how it was run: as §1
# [6] = biological target: G protein-coupled receptor kinase 5 (Homo sapiens) (UniProt P34947); experiment: Inhibition of GRK5 at 1 uM in presence of 10 uM ATP by Select Screen kinase assay relative to untreated control; how it was run: as §2
# [7] = biological target: T1, Ephrin type-B receptor 2 (Homo sapiens) (UniProt P29323); experiment: Inhibition of EPHB2 at 1 uM in presence of 10 uM ATP by Select Screen kinase assay relative to untreated control; how it was run: as §3
# T1 sequence (whole entry): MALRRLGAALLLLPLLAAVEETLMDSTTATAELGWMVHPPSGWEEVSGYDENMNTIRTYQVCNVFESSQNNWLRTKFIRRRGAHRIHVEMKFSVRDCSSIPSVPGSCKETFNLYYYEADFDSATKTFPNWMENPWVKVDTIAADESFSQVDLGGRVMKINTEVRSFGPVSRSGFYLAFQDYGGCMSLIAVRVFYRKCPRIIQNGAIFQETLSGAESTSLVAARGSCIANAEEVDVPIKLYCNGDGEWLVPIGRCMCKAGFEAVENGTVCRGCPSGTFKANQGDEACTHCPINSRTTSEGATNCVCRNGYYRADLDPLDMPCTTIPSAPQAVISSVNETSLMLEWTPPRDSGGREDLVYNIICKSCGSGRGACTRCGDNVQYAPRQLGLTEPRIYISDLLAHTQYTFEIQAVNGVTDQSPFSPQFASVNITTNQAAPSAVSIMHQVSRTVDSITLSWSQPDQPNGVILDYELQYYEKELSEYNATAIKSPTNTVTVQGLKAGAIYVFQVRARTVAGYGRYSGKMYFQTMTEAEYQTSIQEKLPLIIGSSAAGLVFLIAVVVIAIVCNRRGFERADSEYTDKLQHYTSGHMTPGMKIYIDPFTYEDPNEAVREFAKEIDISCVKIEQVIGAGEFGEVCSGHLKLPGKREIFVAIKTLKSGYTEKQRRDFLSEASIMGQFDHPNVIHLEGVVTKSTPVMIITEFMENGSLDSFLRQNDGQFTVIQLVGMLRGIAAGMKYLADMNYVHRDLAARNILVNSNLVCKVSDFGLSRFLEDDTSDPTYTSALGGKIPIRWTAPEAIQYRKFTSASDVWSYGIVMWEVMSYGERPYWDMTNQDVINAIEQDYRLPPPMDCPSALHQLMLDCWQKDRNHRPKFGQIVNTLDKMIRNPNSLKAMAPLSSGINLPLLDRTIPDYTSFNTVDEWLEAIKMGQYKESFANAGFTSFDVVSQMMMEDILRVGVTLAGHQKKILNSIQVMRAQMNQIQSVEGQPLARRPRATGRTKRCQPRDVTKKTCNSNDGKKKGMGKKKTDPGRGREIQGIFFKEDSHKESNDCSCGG
# [8] = biological target: PAS domain-containing serine/threonine-protein kinase (Homo sapiens) (UniProt Q96RG2); experiment: Inhibition of PASK at 1 uM in presence of 10 uM ATP by Select Screen kinase assay relative to untreated control; how it was run: as §1
# [9] = biological target: Tyrosine-protein kinase SYK (Homo sapiens) (UniProt P43405); experiment: Inhibition of SYK at 1 uM in presence of 10 uM ATP by Select Screen kinase assay relative to untreated control; how it was run: as §1
# [10] = biological target: T2, Mitogen-activated protein kinase 13 (Homo sapiens) (UniProt O15264); experiment: Inhibition of MAPK13 at 1 uM in presence of 10 uM ATP by Select Screen kinase assay relative to untreated control; how it was run: as §2
# T2 sequence (whole entry): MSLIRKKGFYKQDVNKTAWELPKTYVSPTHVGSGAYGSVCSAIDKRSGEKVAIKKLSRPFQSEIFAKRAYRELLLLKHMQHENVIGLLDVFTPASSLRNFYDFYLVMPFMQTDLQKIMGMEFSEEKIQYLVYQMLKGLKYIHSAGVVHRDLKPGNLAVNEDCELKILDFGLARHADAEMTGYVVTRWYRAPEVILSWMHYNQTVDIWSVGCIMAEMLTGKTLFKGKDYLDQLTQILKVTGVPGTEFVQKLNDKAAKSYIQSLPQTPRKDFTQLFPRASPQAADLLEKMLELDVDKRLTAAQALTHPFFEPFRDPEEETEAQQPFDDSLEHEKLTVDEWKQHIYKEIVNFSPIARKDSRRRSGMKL
# Dual specificity mitogen-activated protein kinase kinase 1 (Homo sapiens), sequence (Q02750 whole entry): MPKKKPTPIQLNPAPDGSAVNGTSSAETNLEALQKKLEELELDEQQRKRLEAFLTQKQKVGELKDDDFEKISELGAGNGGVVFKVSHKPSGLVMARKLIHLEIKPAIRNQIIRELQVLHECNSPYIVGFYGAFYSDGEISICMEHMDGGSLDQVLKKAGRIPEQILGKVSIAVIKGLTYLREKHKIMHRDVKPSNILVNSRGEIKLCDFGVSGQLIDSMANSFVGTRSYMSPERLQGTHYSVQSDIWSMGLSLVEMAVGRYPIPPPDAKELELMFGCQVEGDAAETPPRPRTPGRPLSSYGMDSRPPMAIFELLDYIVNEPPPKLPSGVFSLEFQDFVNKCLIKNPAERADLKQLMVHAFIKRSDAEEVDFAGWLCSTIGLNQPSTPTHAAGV
# PAS domain-containing serine/threonine-protein kinase (Homo sapiens), sequence (Q96RG2 whole entry, the tested form may be a part): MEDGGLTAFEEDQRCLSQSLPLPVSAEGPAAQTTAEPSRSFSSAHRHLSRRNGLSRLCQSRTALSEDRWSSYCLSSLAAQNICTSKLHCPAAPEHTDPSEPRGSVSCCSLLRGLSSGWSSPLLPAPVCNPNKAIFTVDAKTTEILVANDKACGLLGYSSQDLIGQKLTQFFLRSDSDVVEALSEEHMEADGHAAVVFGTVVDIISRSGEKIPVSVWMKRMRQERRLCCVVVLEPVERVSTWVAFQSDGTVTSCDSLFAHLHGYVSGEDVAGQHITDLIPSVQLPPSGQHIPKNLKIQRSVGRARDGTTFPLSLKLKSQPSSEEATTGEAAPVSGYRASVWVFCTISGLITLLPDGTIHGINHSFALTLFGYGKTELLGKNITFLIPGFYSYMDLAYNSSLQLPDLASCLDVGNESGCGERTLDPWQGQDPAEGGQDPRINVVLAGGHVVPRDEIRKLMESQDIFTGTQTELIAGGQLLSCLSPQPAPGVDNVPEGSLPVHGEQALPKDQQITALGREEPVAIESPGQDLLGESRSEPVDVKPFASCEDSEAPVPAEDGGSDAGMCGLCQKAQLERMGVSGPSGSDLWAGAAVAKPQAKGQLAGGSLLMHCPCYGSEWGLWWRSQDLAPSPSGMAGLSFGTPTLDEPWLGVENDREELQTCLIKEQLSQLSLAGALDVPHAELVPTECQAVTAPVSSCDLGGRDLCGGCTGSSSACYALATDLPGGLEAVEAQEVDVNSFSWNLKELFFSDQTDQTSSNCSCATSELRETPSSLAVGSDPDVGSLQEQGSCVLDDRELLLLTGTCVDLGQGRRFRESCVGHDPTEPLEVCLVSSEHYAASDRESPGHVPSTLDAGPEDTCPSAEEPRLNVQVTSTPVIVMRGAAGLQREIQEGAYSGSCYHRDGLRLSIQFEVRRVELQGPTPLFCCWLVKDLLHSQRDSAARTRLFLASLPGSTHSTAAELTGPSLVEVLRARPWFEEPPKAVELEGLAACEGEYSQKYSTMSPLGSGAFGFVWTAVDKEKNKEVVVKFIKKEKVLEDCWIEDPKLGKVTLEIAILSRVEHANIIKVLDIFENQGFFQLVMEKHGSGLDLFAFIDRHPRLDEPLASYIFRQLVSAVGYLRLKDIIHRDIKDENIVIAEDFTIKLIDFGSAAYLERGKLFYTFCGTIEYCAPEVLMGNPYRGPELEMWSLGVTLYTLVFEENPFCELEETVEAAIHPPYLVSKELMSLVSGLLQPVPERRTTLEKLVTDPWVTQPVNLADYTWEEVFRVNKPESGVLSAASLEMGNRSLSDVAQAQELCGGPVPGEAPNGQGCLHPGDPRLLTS
# RAC-alpha serine/threonine-protein kinase, sequence (P31749 whole entry): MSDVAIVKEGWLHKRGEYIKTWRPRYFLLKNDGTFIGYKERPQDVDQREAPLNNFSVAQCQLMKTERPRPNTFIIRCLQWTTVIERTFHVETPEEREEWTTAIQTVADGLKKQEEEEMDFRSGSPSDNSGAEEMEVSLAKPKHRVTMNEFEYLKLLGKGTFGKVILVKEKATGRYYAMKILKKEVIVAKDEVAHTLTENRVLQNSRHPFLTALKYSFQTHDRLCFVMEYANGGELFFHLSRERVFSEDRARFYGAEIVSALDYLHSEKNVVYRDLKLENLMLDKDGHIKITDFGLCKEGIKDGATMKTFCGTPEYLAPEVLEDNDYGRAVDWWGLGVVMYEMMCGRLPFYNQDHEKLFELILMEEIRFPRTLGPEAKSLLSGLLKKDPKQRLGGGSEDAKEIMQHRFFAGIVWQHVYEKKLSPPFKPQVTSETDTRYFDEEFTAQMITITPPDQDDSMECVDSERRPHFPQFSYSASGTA
# NT-3 growth factor receptor (Homo sapiens), sequence (Q16288 32-839 limits assumed): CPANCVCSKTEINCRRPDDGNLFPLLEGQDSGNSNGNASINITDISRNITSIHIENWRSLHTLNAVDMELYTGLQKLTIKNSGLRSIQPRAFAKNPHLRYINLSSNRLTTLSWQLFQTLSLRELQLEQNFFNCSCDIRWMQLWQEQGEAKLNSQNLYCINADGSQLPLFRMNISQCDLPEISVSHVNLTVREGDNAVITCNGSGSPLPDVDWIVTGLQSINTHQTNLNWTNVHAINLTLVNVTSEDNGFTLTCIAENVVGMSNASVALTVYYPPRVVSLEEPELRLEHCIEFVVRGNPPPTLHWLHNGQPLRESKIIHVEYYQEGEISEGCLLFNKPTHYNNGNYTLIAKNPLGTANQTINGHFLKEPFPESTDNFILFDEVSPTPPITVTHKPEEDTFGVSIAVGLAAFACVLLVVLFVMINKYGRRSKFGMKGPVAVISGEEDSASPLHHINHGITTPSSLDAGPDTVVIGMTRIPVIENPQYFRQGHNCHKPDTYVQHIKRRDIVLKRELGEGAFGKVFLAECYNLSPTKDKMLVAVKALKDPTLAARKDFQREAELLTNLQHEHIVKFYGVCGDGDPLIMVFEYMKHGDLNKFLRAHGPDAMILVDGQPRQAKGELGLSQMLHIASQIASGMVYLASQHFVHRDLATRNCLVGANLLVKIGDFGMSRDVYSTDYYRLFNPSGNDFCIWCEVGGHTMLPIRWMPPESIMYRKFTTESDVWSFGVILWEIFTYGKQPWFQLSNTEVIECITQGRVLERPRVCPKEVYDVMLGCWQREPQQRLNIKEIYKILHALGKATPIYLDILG
# G protein-coupled receptor kinase 5 (Homo sapiens), sequence (P34947 whole entry, looked up): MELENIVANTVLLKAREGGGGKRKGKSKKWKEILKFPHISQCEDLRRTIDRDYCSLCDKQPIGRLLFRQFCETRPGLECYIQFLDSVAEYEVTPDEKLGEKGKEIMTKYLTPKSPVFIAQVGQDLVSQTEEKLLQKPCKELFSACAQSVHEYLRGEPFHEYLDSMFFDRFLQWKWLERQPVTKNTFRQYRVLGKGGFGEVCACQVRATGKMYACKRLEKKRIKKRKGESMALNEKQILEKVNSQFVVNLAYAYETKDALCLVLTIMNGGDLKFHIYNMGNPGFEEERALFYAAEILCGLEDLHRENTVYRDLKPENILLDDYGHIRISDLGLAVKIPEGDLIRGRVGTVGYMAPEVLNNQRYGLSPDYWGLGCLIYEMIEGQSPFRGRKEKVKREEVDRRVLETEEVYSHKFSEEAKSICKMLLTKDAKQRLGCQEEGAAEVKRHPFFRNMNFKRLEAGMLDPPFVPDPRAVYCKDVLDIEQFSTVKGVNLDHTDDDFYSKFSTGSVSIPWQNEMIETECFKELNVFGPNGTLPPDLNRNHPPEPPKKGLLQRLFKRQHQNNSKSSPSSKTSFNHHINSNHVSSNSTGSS
# Protein-tyrosine kinase 6 (Homo sapiens), sequence (Q13882 whole entry, looked up): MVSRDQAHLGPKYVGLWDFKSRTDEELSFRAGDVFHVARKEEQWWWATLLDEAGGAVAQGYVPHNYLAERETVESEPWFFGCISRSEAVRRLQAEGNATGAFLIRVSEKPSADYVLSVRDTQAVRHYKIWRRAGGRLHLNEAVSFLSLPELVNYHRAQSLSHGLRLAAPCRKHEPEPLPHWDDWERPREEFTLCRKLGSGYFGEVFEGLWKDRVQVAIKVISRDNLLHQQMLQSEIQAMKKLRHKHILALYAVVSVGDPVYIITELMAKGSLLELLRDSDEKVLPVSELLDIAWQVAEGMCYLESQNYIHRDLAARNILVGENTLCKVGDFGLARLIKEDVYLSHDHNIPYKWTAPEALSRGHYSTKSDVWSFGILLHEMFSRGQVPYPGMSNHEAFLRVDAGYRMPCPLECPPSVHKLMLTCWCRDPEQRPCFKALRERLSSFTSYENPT
# Serine/threonine-protein kinase 25 (Homo sapiens), sequence (O00506 whole entry, looked up): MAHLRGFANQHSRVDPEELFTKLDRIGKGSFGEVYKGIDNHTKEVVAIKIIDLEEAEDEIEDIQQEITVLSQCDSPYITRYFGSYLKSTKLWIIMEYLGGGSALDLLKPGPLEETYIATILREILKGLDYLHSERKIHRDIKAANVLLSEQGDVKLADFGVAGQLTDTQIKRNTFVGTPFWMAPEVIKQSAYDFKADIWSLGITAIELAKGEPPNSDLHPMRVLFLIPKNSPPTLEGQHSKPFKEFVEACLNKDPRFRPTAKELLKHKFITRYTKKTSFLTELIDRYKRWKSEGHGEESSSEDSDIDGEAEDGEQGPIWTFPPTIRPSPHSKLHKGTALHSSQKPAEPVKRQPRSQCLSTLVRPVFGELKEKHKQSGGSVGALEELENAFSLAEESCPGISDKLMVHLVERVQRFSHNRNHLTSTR
inhibition [1] [%],inhibition [2] [%],inhibition [3] [%],inhibition [4] [%],inhibition [5] [%],inhibition [6] [%],inhibition [7] [%],inhibition [8] [%],inhibition [9] [%],inhibition [10] [%],Compound
80,13,67,7,9,7,7,3,84,27,O=C(NCCCNc1nc(Nc2cccc(NC(=O)N3CCCC3)c2)ncc1I)c1cccs1
37,14,12,16,2,7,7,1,12,12,COc1ccccc1N1CCN(c2ncnc3[nH]nc(Br)c23)CC1

Compound,inhibition [1] [%],inhibition [2] [%],inhibition [3] [%],inhibition [4] [%],inhibition [5] [%],inhibition [6] [%],inhibition [7] [%],inhibition [8] [%],inhibition [9] [%],inhibition [10] [%]
Cc1n[nH]c2ccc(-c3cncc(OC[C@@H](N)Cc4c[nH]c5ccccc45)c3)cc12,28,102,42,100,0,46,1,36,0,36
